Usually IC50 stands for the midpoint of a concentration-inhibition curve.

Active and inactive are the calls of the source. The rule behind the calls is not given here.

The source of these data is ChEMBL document CHEMBL3817734, “Structure-activity relationships of vanillic acid ester analogs in inhibitory effect of antigen-mediated degranulation in rat basophilic leukemia RBL-2H3 cells” (Bioorg Med Chem Lett, 2016).

Data set [1] deals with RBL-2H3. The data set can be described thus: Anti-allergic activity in RBL2H3 cells assessed as inhibition of anti-DNP-IgE-induced degranulation incubated for 20 mins followed by DNP-labeled human serum albumin addition measured after 1 hr by beta-hexosaminidase release assay. Particulars: Rattus norvegicus. It is filed as functional, cell-based. The method in brief:
(§1)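 DNP-IgE-sensitized RBL-2H3 cells were pretreated with test samples for 20 min, with 75 μM oxatomide as positive control, then stimulated with DNP-HSA for 1 h. Degranulation was read as β-hexosaminidase release. Compounds were dissolved in culture medium containing cyclodextrin (CD). Data are the mean of three independent cultures ± SD, compared with control by Dunnett's test.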

The test system of data set [2] is RBL-2H3. The data set can be described thus: Anti-allergic activity in RBL2H3 cells assessed as inhibition of anti-DNP-IgE-induced degranulation at 30 to 300 uM incubated for 20 mins followed by DNP-labeled human serum albumin addition measured after 1 hr by beta-hexosaminidase release assay. It is filed as functional, cell-based. Particulars: Rattus norvegicus. Summed up:
as §1

Data set [3] in a line: Drug level in RBL2H3 cells treated with butyl vanillate assessed as esterase-mediated compound formation. The data set is classed as ADME, cell-based. Particulars: rat, rbl-2h3.
Data set [4] has as its system RBL-2H3. The data set is described as follows: Anti-allergic activity in RBL2H3 cells assessed as inhibition of anti-DNP-IgE-induced degranulation at 100 to 1000 uM incubated for 20 mins followed by DNP-labeled human serum albumin addition measured after 1 hr by beta-hexosaminidase release assay. Particulars: Rattus norvegicus. It is filed as functional, cell-based. The method in brief:
as §1

The nature of data set [5]: Drug level in RBL2H3 cells treated with ferulic acid. Particulars: rat, rbl-2h3. It is filed as ADME, cell-based.
The subject of data set [6] is RBL-2H3. The data set is described as follows: Anti-allergic activity in RBL2H3 cells assessed as inhibition of anti-DNP-IgE-induced degranulation at 1000 uM incubated for 20 mins followed by DNP-labeled human serum albumin addition measured after 1 hr by beta-hexosaminidase release assay. It is filed as functional, cell-based. Particulars: Rattus norvegicus. The method in brief: as §1

Data set [7] can be described thus: Drug metabolism in RBL2H3 cells assessed as vanillin and vanillic acid formation. It is filed as ADME, cell-based. Particulars: rat, rbl-2h3.
The nature of data set [8]: Cytotoxicity in RBL2H3 cells. It is filed as cell-based. Particulars: rat, rbl-2h3.
A short description of data set [9]: Solubility of compound in water. The data set is classed as physicochemical. Particulars: buffer.
Data set [10] is described as follows: Drug metabolism in RBL2H3 cells assessed as esterase-mediated vanillic acid formation. The data set is classed as ADME, cell-based. Particulars: rat, rbl-2h3.
Data set [11] in a line: Drug metabolism in RBL2H3 cells assessed as esterase-mediated butanol formation. It is filed as ADME, cell-based. Particulars: rat, rbl-2h3.
Data set [12] in a line: Increase in anti-DNP-IgE-induced degranulation in RBL2H3 cells incubated for 20 mins followed by DNP-labeled human serum albumin addition measured after 1 hr by beta-hexosaminidase release assay. The data set is classed as cell-based. Particulars: rat, rbl-2h3, 1 h. Summed up: as §1

For `COc1cc(C(=O)OC(C)C)ccc1O`, the concentration for half-maximal inhibition (IC50) with RBL-2H3 [1] was found to be 415 µM.

With `CCCCOC(=O)c1ccccc1`, the inhibition result with RBL-2H3 [2] is “inactive”.

Consider `CCOC(=O)CCc1ccc(O)c(OC)c1`, for which, in the data set on RBL-2H3 [2], the inhibition result is “inactive”.

With `CCCCOC(=O)c1ccc(OC)cc1`, in the data set with RBL-2H3 [2], the inhibition result is “inactive”.

In the case of `COc1cc(C(=O)O)ccc1O` [VANILLIC ACID], the Drug metabolism result in [3] and in data set [5] was “metabolite_detected” each time. Moreover, the inhibition result in the data set on RBL-2H3 [4] was “inactive”.

On to `COC(=O)c1ccc(O)c(OC)c1` [METHYL VANILLATE], for which the IC50 in the data set on RBL-2H3 [1] came out at 640 µM. Further, in the data set with RBL-2H3 [6], the inhibition result is “Active”.

For `COc1cc(/C=C/C(=O)O)ccc1O` [FERULATE], in data set [7], the Drug metabolism entry is listed as “metabolite_detected”. For the same molecule, in the data set with RBL-2H3 [1], the inhibition result was “Active”.

Consider `CCCCOC(=O)c1ccc(O)c(OC)c1`, for which the Activity entry in data set [8] is “Non-toxic”. Also, in [9], the solubility entry is reported as “soluble”. In addition, the Drug metabolism result in data set [10] and in data set [11] was “metabolite_detected” each time. The IC50 in the data set on RBL-2H3 [1] is 198 µM.

For the molecule `COc1cc(C=O)ccc1O` [VANILLIN], in the data set with RBL-2H3 [4], the inhibition entry was “inactive”. For the same molecule, the Drug metabolism entry in [5] is “metabolite_detected”.

With `CCCCOC(=O)c1cccc(O)c1`, the inhibition entry in the data set on RBL-2H3 [2] was “Active”.

For `CCCOC(=O)Cc1ccc(O)c(OC)c1`, in the data set with RBL-2H3 [2], the inhibition entry was “inactive”.

As for `CCCCOC(=O)c1ccc(O)cc1`, the inhibition result in the data set on RBL-2H3 [2] is “Active”.

Regarding `CCCCOC(=O)c1ccc(OC)c(O)c1`, the inhibition result in the data set with RBL-2H3 [2] is “Active”.

Turning to `CCCCOC(=O)c1cccc(OC)c1`, the inhibition entry with RBL-2H3 [2] is “inactive”.

In the case of `CCCOC(=O)c1ccc(O)c(OC)c1`, the IC50 in the data set with RBL-2H3 [1] came out at 294 µM.

Take `CCCCCCCCOC(=O)c1ccc(O)c(OC)c1`: the Activity entry in data set [12] and in data set [8] was “Toxic” each time.
